One experiment deals with T1, Cholecystokinin receptor (Rattus norvegicus, UniProt P30551+P30553).
T1 sequence (P30551 whole entry): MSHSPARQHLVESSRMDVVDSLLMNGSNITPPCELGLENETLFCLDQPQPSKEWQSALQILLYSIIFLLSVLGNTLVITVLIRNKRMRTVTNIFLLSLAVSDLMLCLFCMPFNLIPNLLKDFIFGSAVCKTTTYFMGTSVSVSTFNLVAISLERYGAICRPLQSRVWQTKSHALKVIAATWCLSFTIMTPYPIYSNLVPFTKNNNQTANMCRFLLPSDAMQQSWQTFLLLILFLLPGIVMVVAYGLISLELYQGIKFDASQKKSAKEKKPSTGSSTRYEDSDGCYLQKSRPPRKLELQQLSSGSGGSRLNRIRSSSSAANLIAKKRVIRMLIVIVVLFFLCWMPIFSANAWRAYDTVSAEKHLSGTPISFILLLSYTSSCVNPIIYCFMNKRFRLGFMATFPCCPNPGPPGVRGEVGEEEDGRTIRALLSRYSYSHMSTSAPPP
T1 sequence (P30553 whole entry): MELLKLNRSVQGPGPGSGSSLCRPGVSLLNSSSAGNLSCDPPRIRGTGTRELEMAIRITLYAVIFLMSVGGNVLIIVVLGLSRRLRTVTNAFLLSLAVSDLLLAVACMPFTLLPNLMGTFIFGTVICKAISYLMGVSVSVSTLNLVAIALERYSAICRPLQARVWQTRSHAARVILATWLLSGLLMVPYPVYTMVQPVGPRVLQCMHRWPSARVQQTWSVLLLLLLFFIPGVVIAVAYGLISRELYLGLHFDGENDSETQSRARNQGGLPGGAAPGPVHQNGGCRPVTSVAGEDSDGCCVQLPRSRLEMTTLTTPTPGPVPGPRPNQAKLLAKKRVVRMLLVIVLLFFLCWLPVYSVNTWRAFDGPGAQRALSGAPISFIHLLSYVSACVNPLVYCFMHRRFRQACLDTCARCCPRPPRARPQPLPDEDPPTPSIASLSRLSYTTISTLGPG
The experiment is classed as protein assay.

Experiment [1] has as its system Mus musculus. The experiment is described as follows: In vivo activity on the basis of the ability to antagonize CCK-8 inhibition of charcoal meal gastric emptying in mice after intraperitoneal administration. The experiment is classed as functional. The following applies: Stomach, ip. The method in brief: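 Mice dosed intraperitoneally 1 h before CCK-8 (80 μg/kg, sc), N ≥ 10/dose. A charcoal meal was given 5 min after CCK-8 and gastric emptying was measured 5 min later. ED50 was derived by regression from at least three dose levels.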

Experiment [2] concerns Mus musculus. The experiment is described as follows: In vivo activity on the basis of the ability to antagonize CCK-8 inhibition of charcoal meal gastric emptying in mice after oral administration. The class given is functional. The following applies: Stomach. In a few lines:
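Oral dosing of mice (N ≥ 10/dose) 1 h before sc CCK-8 at 80 μg/kg. The charcoal meal followed CCK-8 by 5 min, with gastric emptying scored 5 min after that. ED50 was obtained by regression analysis using at least three dose levels.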

Experiment [3] has as its target GABA-A receptor; anion channel. The experiment is described as follows: Displacement of [3H]diazepam from rat brain GABA-A benzodiazepine receptor. A general note: Loss of bound radioactivity is the signal in a displacement assay; it reports binding, not function.
The species named for the next experiment is Rattus norvegicus. The experiment is described as follows: Selectivity of binding to pancreatic CCK and brain benzodiazepine receptors, ratio of IC50.

For `O=C1Nc2ccc(Cl)cc2C(c2ccccc2)N[C@@H]1Cc1c[nH]c2ccccc12` (stereo not given in full), on Cholecystokinin receptor, the IC50 is 12 µM. In other words, the double-digit micromolar range.
Compound `O=C1Nc2ccccc2C(c2ccccc2)=NC1Cc1c[nH]c2ccc(Br)cc12` (stereo not given) returned an IC50 against Cholecystokinin receptor of 2.9 µM.
The compound `CN1C(=O)[C@@H](Cc2c[nH]c3ccccc23)N=C(c2ccccc2)c2ccccc21` registered an IC50 at Cholecystokinin receptor of 0.3 µM. This IC50 is about 9.7-fold lower than that of the compound before.
`CN(C)CCN1C(=O)[C@@H](Cc2c[nH]c3ccccc23)N=C(c2ccccc2F)c2ccccc21`: the IC50 on Cholecystokinin receptor is ~ 100 uM.
Consider `CN1C(=O)[C@@H](Cc2cn(C)c3ccccc23)N=C(c2ccccc2F)c2ccccc21`, for which, on Cholecystokinin receptor, the IC50 turned out to be 0.36 µM. Further, the 50% effective dose (ED50) is 18 mg/kg with Mus musculus [1] and 39 mg/kg in the experiment with Mus musculus [2].
As for `O=C1Nc2ccc(Cl)cc2C(c2ccccc2)=N[C@@H]1Cc1ccccc1`, the IC50 at Cholecystokinin receptor was 80 µM. This counts as double-digit micromolar.
`O=C1Nc2ccccc2C1C[C@H]1N=C(c2ccccc2)c2cc(Cl)ccc2NC1=O` (stereo not given in full): the IC50 against Cholecystokinin receptor came out at 24 µM.
Same read-out and setting: in the case of `O=C(O)c1ccccc1C1=N[C@H](Cc2c[nH]c3ccccc23)C(=O)Nc2ccccc21` it was 18 µM.
Still for that read-out and setting: in the case of `CC(C)CC(NC(=O)OC(C)(C)C)C(=O)N1CC(CC2N=C(c3ccccc3)c3ccccc3NC2=O)c2ccccc21` (stereo not given) it was 4.7 µM.
As for `Fc1ccccc1C1=N[C@H](Cc2c[nH]c3ccccc23)CNc2ccccc21`, the IC50 on Cholecystokinin receptor amounted to 4 µM.
For `O=C1Nc2ccccc2C(c2ccccc2F)=NC1c1ccsc1` (stereo not given), the IC50 at Cholecystokinin receptor is more than 100 µM.
Turning to `O=C1CN=C(c2ccccc2Cl)c2cc([N+](=O)[O-])ccc2N1` [CLONAZEPAM], the results for the IC50 (at Cholecystokinin receptor; in experiment [3]) were more than 100 µM and 0.0017 µM, respectively. Besides, in the experiment listed under Rattus norvegicus, the Ratio was more than 58000.
Turning to `CN1C(=O)[C@@H](Cc2cn(C(=O)c3ccc(Cl)cc3)c3ccccc23)N=C(c2ccccc2F)c2ccccc21`, the IC50 against Cholecystokinin receptor came to 11 µM.
Compound `SC1=Nc2ccc(Cl)cc2C(c2ccccc2)=N[C@@H]1Cc1c[nH]c2ccccc12` registered an IC50 against Cholecystokinin receptor of 4.5 µM.
At Cholecystokinin receptor, `O=C1Nc2ccccc2C(c2ccccc2F)=NC1Cc1c[nH]c2cc(F)ccc12` (stereo not given) returned an IC50 of 1.3 µM.
At Cholecystokinin receptor, `CN1C(=O)[C@@H](Cc2cn(C)c3ccccc23)N(C(=O)c2ccc(Cl)cc2)C(c2ccccc2F)c2ccccc21` (stereo not given in full) had an IC50 of more than 100 µM.
As for `O=C1Nc2ccccc2C(c2ccccc2)=N[C@@H]1Cc1c[nH]c2ccccc12`, the IC50 was 1.2 µM at Cholecystokinin receptor and more than 100 µM in experiment [3]. In the experiment on Mus musculus [2], this compound registered an ED50 of more than 150 mg/kg.
For `O=C1Nc2ccc(Cl)cc2C(c2ccccc2)=N[C@H]1Cc1c[nH]c2ccccc12` the same measures were 32 µM, 5.6 µM and more than 150 mg/kg.
In turn, `CN1C(=O)/C(=C\c2ccsc2)N=C(c2ccccc2)c2ccccc21` showed an IC50 on Cholecystokinin receptor of 25 µM.
As for `CCOC(=O)CN1C(=O)[C@@H](Cc2c[nH]c3ccccc23)N=C(c2ccccc2F)c2ccccc21`, the IC50 at Cholecystokinin receptor was 8.3 µM.
On the same count and under the same terms, in the case of `CN1C(=O)[C@@H](Cc2cn(Cc3ccccc3)c3ccccc23)N=C(c2ccccc2)c2cc(Cl)ccc21` it was ~ 150 uM.
On to `O=C1Nc2ccc(Cl)cc2C(c2ccccc2)=NC1Cc1ccc2ccccc2c1` (stereo not given), for which, at Cholecystokinin receptor, the IC50 is 49 µM.
The same measure, in the same setting: to `O=C(O)CCN1C(=O)[C@@H](Cc2c[nH]c3ccccc23)N=C(c2ccccc2F)c2ccccc21` belongs 1.4 µM.
As to `O=C1Nc2ccc(Cl)cc2C(c2ccccc2Cl)=N[C@@H]1Cc1c[nH]c2ccccc12`, the IC50 is 5 µM on Cholecystokinin receptor and more than 180 µM in experiment [3]. Besides, the ED50 in the experiment on Mus musculus [1] is 119 mg/kg; in the experiment with Mus musculus [2] it was more than 600 mg/kg.
`O=C1[C@H](Cc2c[nH]c3ccccc23)N=C(c2ccccc2)c2cc(Cl)ccc2N1Cc1ccccc1` returned an IC50 against Cholecystokinin receptor of more than 100 µM.
`O=C1Nc2ccc(Cl)cc2C(c2ccccc2)=N[C@@H]1COCc1ccccc1` gave an IC50 on Cholecystokinin receptor of 60 µM.
For `O=C1Nc2ccccc2C(c2ccccc2F)=NC1Cc1c[nH]c2ccc(F)cc12` (stereo not given), on Cholecystokinin receptor, the IC50 turned out to be 1.4 µM.
For the compound `NC(=O)CN1C(=O)[C@@H](Cc2c[nH]c3ccccc23)N=C(c2ccccc2F)c2ccccc21`, the IC50 on Cholecystokinin receptor turned out to be 2.1 µM.
On to `O=C1Nc2ccc(Cl)cc2C(c2ccccc2)=N[C@@H]1Cc1c[nH]c2ccccc12`, for which the IC50 is 3.4 µM on Cholecystokinin receptor and more than 100 µM in experiment [3]. The ED50 in the experiment with Mus musculus [1] is 88 mg/kg; with Mus musculus [2] it was more than 300 mg/kg.
In turn, `O=C1Nc2ccccc2C(c2ccccc2)=NC1C[C@H]1CNc2ccccc21` (stereo not given in full) registered an IC50 against Cholecystokinin receptor of 21 µM.
In turn, `CN1C(=O)CN=C(c2ccccc2F)c2cc([N+](=O)[O-])ccc21` [FLUNITRAZEPAM] registered an IC50 in experiment [3] of 0.0017 µM.
At Cholecystokinin receptor, `CN1CC(CC2N=C(c3ccccc3)c3ccccc3N(C)C2=O)c2ccccc21` (stereo not given) displayed an IC50 of 10 µM.
As to `O=C1Nc2ccccc2C(c2ccccc2)=NC1C[C@@H]1CNc2ccccc21` (stereo not given in full), the IC50 against Cholecystokinin receptor amounted to 3.2 µM.
At Cholecystokinin receptor, `O=C1[C@@H](Cc2c[nH]c3ccccc23)N=C(c2ccccc2)c2cc(Cl)ccc2N1Cc1ccccc1` came in with an IC50 of more than 100 µM.
On the same count and under the same terms, to `CN1C(=O)[C@@H](Cc2c[nH]c3ccccc23)N=C(c2ccccc2)c2cc(Cl)ccc21` belongs 1.4 µM.
Regarding `O=C1Nc2ccccc2C(c2ccccc2F)=NC1C[C@H]1CNc2ccccc21` (stereo not given in full), the IC50 against Cholecystokinin receptor was 17 µM. Compared with the last compound, the IC50 is about 12-fold higher.
In turn, `CC(C)CC(N)C(=O)N1CC(CC2N=C(c3ccccc3)c3ccccc3NC2=O)c2ccccc21.Cl` (stereo not given) gave an IC50 on Cholecystokinin receptor of 6.6 µM.
For `CC1=N[C@H](Cc2c[nH]c3ccccc23)C(=O)Nc2ccccc21`, the figures for the IC50 (at Cholecystokinin receptor; in experiment [3]) were 48 µM and more than 100 µM, respectively.
`O=C1Nc2ccccc2C(c2ccccc2F)=NC1Cc1ccsc1` (stereo not given) gave an IC50 on Cholecystokinin receptor of 33 µM.
`CC(C)CCN1C(=O)[C@@H](Cc2c[nH]c3ccccc23)N=C(c2ccccc2F)c2ccccc21`: the half-inhibitory concentration (IC50) against Cholecystokinin receptor is ~ 100 uM.
Take `CC(C)C[C@@H]1N[C@H]2N(C1=O)c1ccccc1[C@@]2(O)C[C@@H]1NC(=O)c2ccccc2-n2c1nc1ccccc1c2=O` [ASPERLICIN]: the IC50 in experiment [3] came to 50 µM. For the same compound, in the experiment with Mus musculus [2], the ED50 was more than 300 mg/kg. Besides, the Ratio in the experiment filed under Rattus norvegicus was 0.028.
`CN1C(=O)/C(=C/c2ccsc2)N=C(c2ccccc2)c2ccccc21` registered an IC50 against Cholecystokinin receptor of 100 µM.
With `CN1C(=O)[C@@H](Cc2cn(C)c3ccccc23)N=C(c2ccccc2)c2ccccc21`, the IC50 on Cholecystokinin receptor turned out to be 0.1 µM.
Consider `O=C1Nc2ccccc2C(c2ccccc2F)=NC1C[C@@H]1CNc2ccccc21` (stereo not given in full), for which the IC50 against Cholecystokinin receptor is 11 µM.
Take `O=C1Nc2ccccc2C(c2ccccc2F)=N[C@H]1Cc1c[nH]c2ccccc12`: at Cholecystokinin receptor, the IC50 came out at 10.6 µM.
With `O=C1Nc2ccc(Cl)cc2C(c2ccccc2)=NC1Cc1cccc2ccccc12` (stereo not given), the IC50 on Cholecystokinin receptor came out at 23 µM.
Consider `O=C1Nc2ccccc2C(c2ccccc2F)=N[C@@H]1Cc1c[nH]c2ccccc12`, for which the IC50 at Cholecystokinin receptor is 0.5 µM; in experiment [3], more than 100 µM. Also, the values for the ED50 with Mus musculus [1] and with Mus musculus [2] were 41 mg/kg and 104 mg/kg, respectively.
Regarding `N#CCCN1C(=O)[C@@H](Cc2c[nH]c3ccccc23)N=C(c2ccccc2F)c2ccccc21`, the IC50 against Cholecystokinin receptor is 0.7 µM.
At Cholecystokinin receptor, `O=C1[C@@H](Cc2c[nH]c3ccccc23)N=C(c2ccccc2F)c2ccccc2N1CC1CC1` displayed an IC50 of 2.2 µM.
Still for that read-out and setting: in the case of `CCN1C(=O)[C@@H](Cc2c[nH]c3ccccc23)N=C(c2ccccc2F)c2ccccc21` it was 0.3 µM; in that of `O=C1[C@@H](Cc2c[nH]c3ccccc23)N=C(c2ccccc2F)c2ccccc2N1CC(F)(F)F`, 3.6 µM.
With `CC(=O)N1C(Cc2cn(C)c3ccccc23)C(=O)N(C)c2ccccc2[C@@H]1c1ccccc1F` (stereo not given in full), the half-inhibitory concentration (IC50) against Cholecystokinin receptor is given as ~ 100 uM.
With `CCCCCN1C(=O)[C@@H](Cc2c[nH]c3ccccc23)N=C(c2ccccc2F)c2ccccc21`, the IC50 on Cholecystokinin receptor was ~ 100 uM.
For the compound `CN1C[C@@H](CC2N=C(c3ccccc3)c3ccccc3N(C)C2=O)c2ccccc21` (stereo not given in full), on Cholecystokinin receptor, the IC50 was 13 µM.
Take `O=C(O)CN1C(=O)[C@@H](Cc2c[nH]c3ccccc23)N=C(c2ccccc2F)c2ccccc21`: the IC50 against Cholecystokinin receptor was 0.3 µM; in experiment [3], more than 100 µM. The compound further displayed an ED50 in the experiment with Mus musculus [2] of 42 mg/kg. For the same compound, the Ratio in the experiment listed under Rattus norvegicus was less than 0.003.
`O=C1Nc2ccc(Cl)cc2C(c2ccccc2)=N[C@@H]1Cc1ccc(OCc2ccccc2)cc1` returned an IC50 on Cholecystokinin receptor of more than 100 µM.
Same read-out and setting: in the case of `CC(C)C[C@H]1N=C(c2ccccc2)c2cc(Cl)ccc2NC1=O` it was 42 µM.

As usually defined, the IC50 is the concentration that inhibits the measured activity by half. A lower IC50 goes with greater potency. What is called ED50 is the dose at which the effect has come halfway, by size or by number of responders. Lower therefore signals greater potency.

Values taken from ChEMBL document CHEMBL1123786, “Design of nonpeptidal ligands for a peptide receptor: cholecystokinin antagonists” (J Med Chem, 1987).
